Laboratory results taken from ChEMBL document CHEMBL1140091, “2-aminothienopyridazines as novel adenosine A1 receptor allosteric modulators and antagonists” (J Med Chem, 2008).
“And” between values parts separate entries of the source, which are not always exact repeats. Equal entries are not always repeated. The source made the active and inactive calls. The rule behind the calls is not given here.

Experiments:
[1] = biological target: T1, Adenosine receptor A1 (Homo sapiens) (UniProt P30542); experiment: Modulation of human adenosine A1 receptor expressed in CHO-K1 cells assessed as stabilization of [125I]ABA-receptor-G protein ternary complex at 50 uM by dissociation kinetic assay; type: cell-based
T1 sequence (whole entry): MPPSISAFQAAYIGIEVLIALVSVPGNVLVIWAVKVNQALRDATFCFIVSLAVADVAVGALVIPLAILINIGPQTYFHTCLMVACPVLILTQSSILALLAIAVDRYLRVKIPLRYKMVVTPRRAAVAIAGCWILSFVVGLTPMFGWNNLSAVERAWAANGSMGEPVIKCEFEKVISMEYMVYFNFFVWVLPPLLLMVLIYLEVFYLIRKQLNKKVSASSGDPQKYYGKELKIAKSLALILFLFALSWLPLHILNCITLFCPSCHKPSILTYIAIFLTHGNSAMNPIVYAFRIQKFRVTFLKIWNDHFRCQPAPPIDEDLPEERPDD
In short: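 CHO-K1 membranes with human A1AR (10 µg) equilibrated 90 min at room temperature with 0.5 nM [125I]-ABA in 10 mM HEPES pH 7.2, 0.5 mM MgCl2, 1 U/mL ADA. Modulator (0.1-50 µM final) added for 30 min. Dissociation started with 100 µM BW-1433 plus 25 µM GTPγS for 10 min, then filtration and counting. K-score = 100×(B−Bo)/(Beq−Bo); n = 3. EC50 from variable-slope sigmoidal fit.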

[2] = biological target: T2, Adenosine receptor A1 (Homo sapiens, UniProt P30542); experiment: Modulation of human adenosine A1 receptor expressed in CHO-K1 cells assessed as allosteric effect on [125I]ABA dissociation; type: cell-based
T2 sequence (P30542 whole entry): T1 sequence (whole entry)

[3] = biological target: T1, Adenosine receptor A1 (Homo sapiens); experiment: Displacement of [3H]CPX from human adenosine A1 receptor expressed in CHO-K1 cells at 50 uM; type: cell-based
In short: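 Incubated with 2 nM [3H]CPX and 50 µM modulator (final) for 90 min at room temperature. Nonspecific binding defined with 100 µM NECA. Filtration and scintillation counting; triplicate, given as % inhibition versus control.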

[4] = biological target: T1, Adenosine receptor A1 (Homo sapiens); experiment: (§1) Antagonist activity at human adenosine A1 receptor expressed in FlpIn-CHO cells assessed as inhibition of R-PIA-mediated ERK1/2 phosphorylation; type: functional, cell-based
[5] = biological target: T2, Adenosine receptor A1; experiment: as §1; type: functional, cell-based; conditions: read-out: pA2 (converted)
[6] = biological target: T2, Adenosine receptor A1; experiment: Antagonist activity at human adenosine A1 receptor assessed as inhibition of R-PIA-mediated [35S]GTPgammaS binding to G protein; type: functional; conditions: read-out: pA2 (converted)
In short: (§2)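 Membranes (15 µg) from CHO FlpIn cells stably expressing human A1AR. Preincubated 60 min at 30 °C in 10 mM HEPES, 100 mM NaCl, 10 mM MgCl2, pH 7.4, with 10 µM GDP, R-PIA (0.01 nM - 1 µM) ± increasing modulator concentrations. [35S]GTPγS (100 pM) then added for another 30 min at 30 °C. Filtration and scintillation counting; three experiments in duplicate.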

[7] = biological target: T1, Adenosine receptor A1 (Homo sapiens); experiment: Inverse agonist activity at human adenosine A1 receptor assessed as reduction of inhibition of R-PIA-mediated [35S]GTPgammaS binding to G protein; type: functional; in short: as §2
[8] = biological target: T2, Adenosine receptor A1; experiment: Antagonist activity at human adenosine A1 receptor expressed in CHO-K1 cells assessed as reduction of [3H]CCPA specific equilibrium binding; type: cell-based

Row | SMILES | Activity [1] | EC50 [2] [µM] | inhibition [3] [%] | other results
1 | CCOC(=O)c1nn(-c2ccc(C(C)(C)C)cc2)c(=O)c2c(N)scc12 | 59% | 9.75 | 23 | Activity [4]: inactive
2 | CCOC(=O)c1cnn(C)c1N | < 5% | – | – | –
3 | CCOC(=O)c1cn[nH]c1N | < 5% | – | – | –
4 | NC(=O)c1nnc2ccccc2c1N | < 5% | – | – | –
5 | NC(=O)c1nnn(Cc2ccc(F)cc2)c1N | < 5% | – | – | –
6 | NC(=O)c1cc(Cl)c(Cl)cc1C(N)=O | < 5% | – | – | –
7 | Cc1sc(N)c(C(=O)c2cccs2)c1C | 33.2% | 11.2 | 50.3 | Activity [4]: inactive
8 | Nc1ccc(Cl)cc1C(=O)NCc1ccncc1 | < 5% | – | – | –
9 | CSc1nc(C(N)=O)c(N)s1 | < 5% | – | – | –
10 | NNC(=O)c1nccnc1N | < 5% | – | – | –
11 | CCOC(=O)c1c(C)nsc1N | < 5% | – | – | –
12 | Nc1cc(Cl)ccc1C(=O)N1CCSCC1 | 6% | – | – | –
13 | Cc1nn(-c2ccccc2)c2nc(N)c(C(N)=O)cc12 | < 5% | – | – | –
14 | COc1ccc(-n2nc(C(=O)OC(C)(C)C)c3csc(N)c3c2=O)cc1 | 5% | – | – | –
15 | NC(=O)c1nnn(Cc2ccc(Cl)cc2)c1N | < 5% | – | – | –
16 | CCOC(=O)c1nn(-c2ccc(I)cc2)c(=O)c2c(N)scc12 | 65.4% | 7.1 | 100 | Kb [5]: 0.0794 µM
17 | COc1ccc(-n2nc(C(=O)O)c3csc(N)c3c2=O)cc1 | 55.8% | 2.6 | 29.5 | Activity [4]: inactive
18 | CCOC(=O)c1nn(-c2cccc(C(F)(F)F)c2)c(=O)c2c(N)scc12 | 66.1% | 2.7 | 32 | Activity [4]: inactive
19 | Cc1c(C(=O)Nc2ccccc2)sc(N)c1C(N)=O | 80.3% and 80% | 3.95 | 32.3 | Activity [4]: inactive
20 | Nc1nccnc1C(=O)N/N=C/c1ccc(Cl)cc1 | < 5% | – | – | –
21 | Nc1[nH]nc2[nH]c(-c3ccccc3)cc(=O)c12 | < 5% | – | – | –
22 | Nc1c2c(=O)cc(-c3ccccc3)[nH]c2nn1-c1ccccc1 | < 5% | – | – | –

Row | SMILES | Activity [1] | EC50 [2] [µM] | inhibition [3] [%] | other results
23 | Nc1ccccc1C(=O)N/N=C/c1ccc2c(c1)OCO2 | < 5% | – | – | –
24 | CCOC(=O)c1nn(-c2cccc(Cl)c2)c(=O)c2c(N)scc12 | 69.2% | 5.7 | 100 | Kb [5]: 0.002 µM; Kb [6]: 0.00794 µM; Activity [7]: Dose-dependent effect; Ki [8]: 0.00575 µM
25 | Nc1nccnc1C(=O)N/N=C/c1ccco1 | < 5% | – | – | –
26 | CCOC(=O)c1nn(-c2ccc(OC(C)=O)cc2)c(=O)c2c(N)scc12 | 66.6% | 2.5 | 48.9 | Kb [5]: 0.0398 µM
27 | CCOC(=O)c1nn(-c2ccc(OC)cc2)c(=O)c2c(N)scc12 | 68.6% | 4.3 | 92.5 | Kb [5]: 0.2 µM
28 | Nc1nccnc1C(=O)NNS(=O)(=O)c1ccc(Cl)cc1 | < 5% | – | – | –
29 | Nc1ccccc1C(=O)NC1CCCCNC1=O (stereo not drawn) | < 5% | – | – | –
30 | Nc1ccccc1C(=O)NNc1ccccc1Cl | < 5% | – | – | –
31 | CCOC(=O)c1cnc(SCC(=O)c2cc(Cl)c(Cl)s2)nc1N | 11% | – | – | –
32 | COc1cccc(-c2cc3c(c(N)c2C#N)c(=O)oc2ccccc23)c1 | < 5% | – | – | –
33 | CCOC(=O)c1nn(-c2ccc(C(F)(F)F)cc2)c(=O)c2c(N)scc12 | 81% | 8.4 | 77.2 | Activity [4]: inactive
34 | CCOC(=O)c1nn(-c2ccc([N+](=O)[O-])cc2)c(=O)c2c(N)scc12 | 19.6% | 13 | 73.4 | Activity [4]: inactive
35 | CCOC(=O)c1nn(-c2ccccc2)c(=O)c2c(N)scc12 | 60.4% | 13.6 | 22.8 | Kb [5]: 0.0158 µM
36 | Nc1scc2c(C(=O)O)nn(-c3ccccc3)c(=O)c12 | – | 9.8 | – | –
37 | Cc1nc2ccccc2c(C(=O)O)c1N | < 5% | – | – | –
38 | CCOC(=O)c1nn(-c2ccc(O)cc2)c(=O)c2c(N)scc12 | 75.9% | 7.1 | 65.8 | Kb [5]: 0.0398 µM
39 | Nc1ccc(Cl)cc1C(=O)NCc1ccccn1 | < 5% | – | – | –
40 | NC(=O)c1ncccc1C(=O)O | < 5% | – | – | –
41 | Nc1nccnc1C(=O)N/N=C/c1ccc(C(F)(F)F)cc1 | < 5% | – | – | –
42 | CCOC(=O)c1c(N)sc2c1-c1ccccc1C2 | < 5% | – | – | –
43 | CCOC(=O)c1nn(-c2ccc(OS(=O)(=O)C(F)(F)F)cc2)c(=O)c2c(N)scc12 | 68.5% | 4.9 | 21.5 | Activity [4]: inactive
